Results taken from ChEMBL document CHEMBL1122960, “Acyclic analogues of 2'-deoxynucleosides related to 9-[(1,3-dihydroxy-2-propoxy)methyl]guanine as potential antiviral agents” (1985).

How the values were obtained:
Assay type in all cases: functional
Mus musculus [1] = experiment: Effect of oral treatment on HSV-2 encephalitis infection in mice and mean survival time was reported at a dose 40 mg/kg
Method in brief: (§1)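 Female Swiss-Webster mice, about 20 g, were infected intraperitoneally with 5 × 10⁴ PFU HSV-2 (strain G), roughly ten LD50. Drug was given orally once daily for 4 days, beginning 24 h after infection, with a placebo group included. Read-outs were survivors/total and mean survival time in days.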

Mus musculus [2] = experiment: Effect of oral treatment on HSV-2 encephalitis infection in mice and survivors/total was reported at a dose 20 mg/kg; 5/20; method in brief: as §1
Mus musculus [3] = experiment: Effect of oral treatment on HSV-2 encephalitis infection in mice and mean survival time was reported at a dose 20 mg/kg; method in brief: as §1
Vero = experiment: Antiviral activity was determined in plaque reduction assay in vero cells against HSV-1 F strain; settings: Chlorocebus sabaeus, read-out: ID50 (the source's name)
Method in brief: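 Vero cells were infected with HSV-1 (F strain) and then treated with the nucleoside analogue. ID50 is the dose giving a 50% reduction in plaque number relative to untreated controls.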

Mus musculus [4] = experiment: Effect of oral treatment on HSV-2 encephalitis infection in mice and survivors/total was reported at a dose 40 mg/kg; 7/20; method in brief: as §1
Mus musculus [5] = experiment: Effect of oral treatment on HSV-2 encephalitis infection in mice and survivors/total was reported at a dose 10 mg/kg; 4/20; method in brief: as §1
Mus musculus [6] = experiment: Effect of oral treatment on HSV-2 encephalitis infection in mice and mean survival time was reported at a dose 10 mg/kg; method in brief: as §1
Mus musculus [7] = experiment: Effect of oral treatment on HSV-2 encephalitis infection in mice and survivors/total was reported at a dose 10 mg/kg; 5/20; method in brief: as §1
Mus musculus [8] = experiment: Effect of oral treatment on HSV-2 encephalitis infection in mice and survivors/total was reported at a dose 20 mg/kg; 8/20; method in brief: as §1
Mus musculus [9] = experiment: Effect of oral treatment on HSV-2 encephalitis infection in mice and mean survival time was reported at a dose 5 mg/kg; method in brief: as §1
Mus musculus [10] = experiment: Effect of oral treatment on HSV-2 encephalitis infection in mice and survivors/total was reported at a dose 5 mg/kg; 8/20; method in brief: as §1

## Nc1nc(N)c2ncn(COC(CO)CO)c2n1
Mus musculus [1]
  Survival time: 11.5 days
Mus musculus [2]
  Survival: 5
Mus musculus [3]
  Survival time: 10.9 days
Vero
  IC50: 3.3 µM
Mus musculus [4]
  Survival: 7
Mus musculus [5]
  Survival: 4
Mus musculus [6]
  Survival time: 10.8 days

## Nc1ncc2ncn(COC(CO)CO)c2n1
Vero
  IC50: 16 µM

## O=c1[nH]c(=O)n(COC(CO)CO)cc1F
Vero
  IC50: > 100 µM

## Nc1nc(=O)n(COC(CO)CO)cc1F
Vero
  IC50: > 100 µM

## Nc1nc(S)c2ncn(COC(CO)CO)c2n1
Vero
  IC50: 9 µM

## Nc1nc(=O)ccn1COC(CO)CO
Vero
  IC50: > 100 µM

## Nc1nc2c(ncn2COC(CO)CO)c(=O)[nH]1 [GANCICLOVIR]
Mus musculus [7]
  Survival: 5
Mus musculus [3]
  Survival time: 13.8 days
Vero
  IC50: 0.2 µM
Mus musculus [8]
  Survival: 8
Mus musculus [9]
  Survival time: 9.9 days
Mus musculus [10]
  Survival: 8
Mus musculus [6]
  Survival time: 10.9 days

## O=c1ccn(COC(CO)CO)c(=O)[nH]1
Vero
  IC50: > 100 µM

## Nc1nc2c(ncn2COCCO)c(=O)[nH]1 [ACYCLOVIR]
Vero
  IC50: 0.5 µM

## Cc1cn(COC(CO)CO)c(=O)[nH]c1=O
Vero
  IC50: > 100 µM

## Nc1ncnc2c1ncn2COC(CO)CO
Vero
  IC50: > 100 µM

## O=c1[nH]c(=O)n(COC(CO)CO)cc1Br
Vero
  IC50: > 100 µM

## Nc1ccn(COC(CO)CO)c(=O)n1
Vero
  IC50: > 100 µM
